One block for each molecule: values may come before it. Calls of active or inactive are those of the source. No cut-off for these calls is given here.
Experiments:
[1] = target: T1, High affinity 3',5'-cyclic-AMP phosphodiesterase 7A (Homo sapiens, UniProt Q13946); experiment: Inhibition of human recombinant PDE7A1-mediated [3H]cAMP hydrolysis at 10 uM after 20 mins by scintillation proximity assay
Summary of the method: (§1)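 Scintillation proximity assay with human recombinant full-length enzyme: PDE7A1 or PDE3A at 0.02 unit, or PDE7B at 0.5 unit. Enzyme incubated with 5 nCi [3H]cAMP for 20 min at 30 °C. SPA beads added, shaken 1 h at room temperature, then settled 30 min before counting. Single-point screens at 10 μM run in duplicate. IC50 from a sigmoidal dose−response fit.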

[2] = target: T1, High affinity 3',5'-cyclic-AMP phosphodiesterase 7A; experiment: Inhibition of PDE7A1
[3] = target: T1, High affinity 3',5'-cyclic-AMP phosphodiesterase 7A; experiment: Competitive inhibition of human recombinant PDE7A1 using 5 nM to 2 uM cAMP as substrate by Lineweaver-Burk plot analysis
Summary of the method: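 PDE7A1 scintillation proximity assay with unlabeled cAMP varied from 5 nM to 2 μM, against fixed [3H]cAMP tracer. Two inhibitor concentrations tested, with AMP formation measured. Data analysed by Lineweaver−Burk plots. Triplicate measurements, mean ± SEM.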

[4] = target: T1, High affinity 3',5'-cyclic-AMP phosphodiesterase 7A; experiment: Inhibition of human recombinant PDE7A1-mediated [3H]cAMP hydrolysis after 20 mins by scintillation proximity assay; summary of the method: as §1
[5] = Cytotoxicity against rat microglia cells at 5 to 10 uM after 16 hrs by MTT assay; assay type: cell-based
Summary of the method: (§2)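 Primary neonatal rat cortical astrocytes or microglia, after 1 week in culture, exposed to compound for 16 h. MTT at 0.5 mg/mL for 4 h, then solubilized in 10% SDS/0.01 M HCl for 12 h in the dark. Absorbance read at 595 nm. Six replications in three experiments.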

[6] = Cytotoxicity against rat astrocytes at 5 to 10 uM after 16 hrs by MTT assay; assay type: cell-based; conditions: astrocyte; summary of the method: as §2
Microglia = experiment: Antiinflammatory activity in rat microglia cells assessed as inhibition of LPS-induced nitrite production at 5 to 10 uM incubated for 1 hr prior to LPS-challenge measured after 24 hrs by Griess method; assay type: functional, cell-based
Summary of the method: (§3)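 Glial cells from neonatal rat cerebral cortex; microglia and astrocytes separated by shaking and cultured 1 week. Purity >98% by OX42 and GFAP staining. Microglia kept with 10 ng/mL GM-CSF. Cells given compound for 1 h, then LPS (10 μg/mL) for 24 h. Nitrite in the supernatant measured by Griess reaction at 492/540 nm. Mean ± SD of six replications in three experiments.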

Astrocyte = experiment: Antiinflammatory activity in rat astrocytes assessed as inhibition of LPS-induced nitrite production at 5 to 10 uM incubated for 1 hr prior to LPS-challenge measured after 24 hrs by Griess method; assay type: functional, cell-based; summary of the method: as §3
[7] = target: T2, cGMP-inhibited 3',5'-cyclic phosphodiesterase 3A (Homo sapiens, UniProt Q14432); experiment: Inhibition of human recombinant PDE3A-mediated [3H]cAMP hydrolysis at 10 uM after 20 mins by scintillation proximity assay; summary of the method: as §1
T2 sequence (Q14432 whole entry): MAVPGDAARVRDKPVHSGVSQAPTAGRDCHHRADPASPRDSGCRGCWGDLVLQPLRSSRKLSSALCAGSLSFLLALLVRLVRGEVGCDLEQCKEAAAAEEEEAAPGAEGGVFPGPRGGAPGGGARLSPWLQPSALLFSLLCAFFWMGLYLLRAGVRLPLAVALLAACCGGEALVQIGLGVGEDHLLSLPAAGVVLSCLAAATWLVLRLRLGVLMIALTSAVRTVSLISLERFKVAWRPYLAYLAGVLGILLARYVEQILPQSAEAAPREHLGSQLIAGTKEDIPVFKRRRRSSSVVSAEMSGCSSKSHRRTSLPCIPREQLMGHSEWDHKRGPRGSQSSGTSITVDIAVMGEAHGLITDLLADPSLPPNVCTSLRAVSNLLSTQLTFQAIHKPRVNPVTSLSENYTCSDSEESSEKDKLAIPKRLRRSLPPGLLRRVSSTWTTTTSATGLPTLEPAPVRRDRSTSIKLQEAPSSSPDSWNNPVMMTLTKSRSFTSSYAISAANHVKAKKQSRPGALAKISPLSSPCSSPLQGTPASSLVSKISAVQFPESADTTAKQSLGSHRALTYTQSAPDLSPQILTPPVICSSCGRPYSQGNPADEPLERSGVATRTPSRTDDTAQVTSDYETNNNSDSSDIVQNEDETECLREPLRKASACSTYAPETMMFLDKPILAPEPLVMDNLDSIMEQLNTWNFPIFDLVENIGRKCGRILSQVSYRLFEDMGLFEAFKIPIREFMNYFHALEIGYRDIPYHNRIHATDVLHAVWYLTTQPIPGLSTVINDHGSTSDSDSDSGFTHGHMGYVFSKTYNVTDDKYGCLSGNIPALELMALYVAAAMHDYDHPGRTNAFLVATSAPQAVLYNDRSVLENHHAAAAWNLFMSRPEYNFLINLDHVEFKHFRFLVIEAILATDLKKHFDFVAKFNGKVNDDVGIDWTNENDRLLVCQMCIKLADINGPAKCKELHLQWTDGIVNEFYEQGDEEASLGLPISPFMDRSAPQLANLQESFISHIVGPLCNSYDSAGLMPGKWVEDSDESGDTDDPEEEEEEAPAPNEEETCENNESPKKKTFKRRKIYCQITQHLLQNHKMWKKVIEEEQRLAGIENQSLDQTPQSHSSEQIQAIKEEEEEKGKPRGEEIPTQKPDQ

[8] = target: T2, cGMP-inhibited 3',5'-cyclic phosphodiesterase 3A; experiment: Inhibition of human recombinant PDE3A-mediated [3H]cAMP hydrolysis after 20 mins by scintillation proximity assay; summary of the method: as §1
Homo sapiens [9] = organism: Homo sapiens; experiment: Selectivity index, ratio of IC50 for human recombinant PDE7A1 to IC50 for human recombinant PDE3A
Summary of the method: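 Ratio of IC50 values for PDE7A1 and PDE3A, each obtained by scintillation proximity assay with [3H]cAMP for 20 min at 30 °C.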

Homo sapiens [10] = organism: Homo sapiens; experiment: Selectivity index, ratio of IC50 for human recombinant PDE3A to IC50 for human recombinant PDE7A1
[11] = target: 3',5'-cyclic-AMP phosphodiesterase 7B (Homo sapiens) (UniProt Q9NP56); experiment: Inhibition of human recombinant PDE7B-mediated [3H]cAMP hydrolysis at 10 uM after 20 mins by scintillation proximity assay; summary of the method: as §1
Chain of 3',5'-cyclic-AMP phosphodiesterase 7B (Homo sapiens) (Q9NP56 whole entry): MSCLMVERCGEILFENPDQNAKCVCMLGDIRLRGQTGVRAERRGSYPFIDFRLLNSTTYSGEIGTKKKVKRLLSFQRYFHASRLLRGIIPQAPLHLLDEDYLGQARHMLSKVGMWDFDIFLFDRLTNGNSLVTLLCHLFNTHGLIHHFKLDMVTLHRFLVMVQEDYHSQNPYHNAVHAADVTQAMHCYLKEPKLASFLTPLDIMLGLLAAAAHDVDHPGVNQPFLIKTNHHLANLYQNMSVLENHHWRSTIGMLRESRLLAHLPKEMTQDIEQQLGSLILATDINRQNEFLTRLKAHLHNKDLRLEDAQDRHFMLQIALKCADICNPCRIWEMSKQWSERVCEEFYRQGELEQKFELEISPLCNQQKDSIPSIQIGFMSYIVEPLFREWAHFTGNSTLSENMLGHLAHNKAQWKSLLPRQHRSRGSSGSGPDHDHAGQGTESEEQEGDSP

[12] = target: 3',5'-cyclic-AMP phosphodiesterase 4B (Homo sapiens, UniProt Q07343); experiment: Inhibition of human recombinant PDE4B2 using fluorescein 3',5'-cyclic phosphate after 60 mins by IMAP fluorescence polarization assay
Chain of 3',5'-cyclic-AMP phosphodiesterase 4B (Q07343 whole entry): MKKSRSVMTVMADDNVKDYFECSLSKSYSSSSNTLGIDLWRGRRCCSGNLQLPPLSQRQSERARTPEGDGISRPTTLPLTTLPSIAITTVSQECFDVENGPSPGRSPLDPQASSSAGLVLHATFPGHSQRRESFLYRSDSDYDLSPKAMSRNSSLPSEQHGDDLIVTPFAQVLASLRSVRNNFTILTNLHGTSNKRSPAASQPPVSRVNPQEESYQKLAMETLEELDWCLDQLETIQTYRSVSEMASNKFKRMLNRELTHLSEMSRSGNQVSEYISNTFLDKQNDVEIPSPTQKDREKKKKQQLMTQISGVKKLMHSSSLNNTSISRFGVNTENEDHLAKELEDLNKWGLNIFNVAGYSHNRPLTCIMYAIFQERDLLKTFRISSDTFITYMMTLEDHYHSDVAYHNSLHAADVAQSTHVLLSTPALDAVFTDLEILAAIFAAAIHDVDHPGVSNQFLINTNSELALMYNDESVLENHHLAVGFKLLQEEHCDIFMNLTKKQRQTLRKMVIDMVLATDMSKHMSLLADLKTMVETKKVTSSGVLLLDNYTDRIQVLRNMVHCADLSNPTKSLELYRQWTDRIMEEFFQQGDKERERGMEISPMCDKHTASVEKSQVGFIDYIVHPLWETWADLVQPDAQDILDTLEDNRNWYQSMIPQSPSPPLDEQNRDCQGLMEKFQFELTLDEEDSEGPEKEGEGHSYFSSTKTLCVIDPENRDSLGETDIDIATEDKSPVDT
Summary of the method: (§4)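 IMAP fluorescence polarization assay. Human recombinant PDE4B2 or PDE4D3 (0.05 U) incubated with 1 nM fluorescein adenosine 3′,5′-cyclic phosphate for 60 min at ambient temperature. Stopped with IMAP binding reagent and left 1 h before reading FP. IC50 from a sigmoidal dose−response fit.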

[13] = target: 3',5'-cyclic-AMP phosphodiesterase 4D (Homo sapiens, UniProt Q08499); experiment: Inhibition of human recombinant PDE4D3 using fluorescein 3',5'-cyclic phosphate after 60 mins by IMAP fluorescence polarization assay; summary of the method: as §4
Chain of 3',5'-cyclic-AMP phosphodiesterase 4D (Q08499 whole entry): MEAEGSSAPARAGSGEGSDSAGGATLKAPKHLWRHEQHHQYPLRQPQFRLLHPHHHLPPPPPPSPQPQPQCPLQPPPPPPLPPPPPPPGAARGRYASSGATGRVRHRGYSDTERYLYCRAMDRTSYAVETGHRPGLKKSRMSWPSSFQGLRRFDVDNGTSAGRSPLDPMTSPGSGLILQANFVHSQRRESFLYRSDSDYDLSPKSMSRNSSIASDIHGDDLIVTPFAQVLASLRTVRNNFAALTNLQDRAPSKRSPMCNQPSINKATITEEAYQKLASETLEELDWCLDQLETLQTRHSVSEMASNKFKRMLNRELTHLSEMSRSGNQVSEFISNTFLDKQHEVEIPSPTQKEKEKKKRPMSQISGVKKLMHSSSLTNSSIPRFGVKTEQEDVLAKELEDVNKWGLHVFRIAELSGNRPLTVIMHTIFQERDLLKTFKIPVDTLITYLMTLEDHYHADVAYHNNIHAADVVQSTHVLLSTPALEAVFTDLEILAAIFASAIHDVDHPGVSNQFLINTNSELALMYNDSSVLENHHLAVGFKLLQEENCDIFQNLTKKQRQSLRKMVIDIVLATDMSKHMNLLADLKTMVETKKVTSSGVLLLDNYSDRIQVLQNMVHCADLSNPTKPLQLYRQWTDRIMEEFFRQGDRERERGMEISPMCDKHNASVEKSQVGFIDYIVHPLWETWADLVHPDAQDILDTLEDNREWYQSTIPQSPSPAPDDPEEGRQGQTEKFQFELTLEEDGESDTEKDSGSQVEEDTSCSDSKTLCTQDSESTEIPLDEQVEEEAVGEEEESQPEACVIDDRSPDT

[14] = target: T3, High affinity 3',5'-cyclic-AMP phosphodiesterase 7A (Mus musculus) (UniProt P70453); experiment: Inhibition of PDE7A1 in mouse RAW cells assessed as increase in cAMP level at 10 to 30 uM after 60 mins by enzyme immunoassay; assay type: cell-based
T3 sequence (whole entry): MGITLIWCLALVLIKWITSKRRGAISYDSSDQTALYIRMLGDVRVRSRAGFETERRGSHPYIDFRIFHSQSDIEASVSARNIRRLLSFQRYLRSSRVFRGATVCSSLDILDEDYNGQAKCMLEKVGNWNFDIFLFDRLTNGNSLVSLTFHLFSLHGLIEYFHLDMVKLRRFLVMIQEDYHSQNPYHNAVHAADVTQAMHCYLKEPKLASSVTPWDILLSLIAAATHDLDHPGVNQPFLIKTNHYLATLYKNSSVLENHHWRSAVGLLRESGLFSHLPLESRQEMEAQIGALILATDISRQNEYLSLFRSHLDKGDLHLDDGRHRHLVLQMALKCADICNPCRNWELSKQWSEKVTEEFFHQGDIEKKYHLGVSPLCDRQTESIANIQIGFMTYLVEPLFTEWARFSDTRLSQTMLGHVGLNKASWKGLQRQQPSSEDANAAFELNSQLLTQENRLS
Summary of the method: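 RAW cells seeded at 3 × 10^4 per well and incubated overnight. Compound added for 60 min at 10 or 30 μM. Intracellular cAMP quantified by enzyme immunoassay kit.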

[15] = Permeability across after 2 hrs 30 mins by pig brain lipid membrane based PAMPA-BBB assay; assay type: ADME; conditions: read-out: permeability
Summary of the method: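 PAMPA-BBB assay. Donor wells coated with porcine polar brain lipid in dodecane (20 mg/mL). Compound dissolved in EtOH/PBS pH 7.4; acceptor holds PBS/EtOH 70/30. Sandwich left 2 h 30 min at 25 °C. Concentrations read by UV at 3−5 wavelengths, in three wells and two independent runs. Ten reference drugs included for validation.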

Mus musculus [16] = experiment: Antiinflammatory activity in C57BL/6J mouse MOG(35 to 55)-induced experimental autoimmune encephalomyelitis model assessed as inhibition of clinical symptoms at 10 mg/kg, ip dosed daily for 16 days starting at day 5 after disease onset measured on day 32 post-immunization; assay type: functional, organism-based; design: dose 10 mg/kg
Mus musculus [17] = experiment: Antiinflammatory activity in C57BL/6J mouse MOG(35 to 55)-induced experimental autoimmune encephalomyelitis model assessed as inhibition of clinical symptoms at 10 mg/kg, ip dosed daily for 26 days starting at day 5 after disease onset measured on day 42 post-immunization; assay type: functional, organism-based; design: dose 10 mg/kg
Mus musculus [18] = experiment: Toxicity in C57BL/6J mouse MOG(35 to 55)-induced experimental autoimmune encephalomyelitis model assessed as decrease in body weight at 10 mg/kg, ip dosed daily for 26 days starting at day 5 after disease onset measured on day 42 post-immunization; assay type: organism-based; design: dose 10 mg/kg, route intraperitoneal; conditions: in vivo, 624 h

T1 sequence (Q13946 whole entry): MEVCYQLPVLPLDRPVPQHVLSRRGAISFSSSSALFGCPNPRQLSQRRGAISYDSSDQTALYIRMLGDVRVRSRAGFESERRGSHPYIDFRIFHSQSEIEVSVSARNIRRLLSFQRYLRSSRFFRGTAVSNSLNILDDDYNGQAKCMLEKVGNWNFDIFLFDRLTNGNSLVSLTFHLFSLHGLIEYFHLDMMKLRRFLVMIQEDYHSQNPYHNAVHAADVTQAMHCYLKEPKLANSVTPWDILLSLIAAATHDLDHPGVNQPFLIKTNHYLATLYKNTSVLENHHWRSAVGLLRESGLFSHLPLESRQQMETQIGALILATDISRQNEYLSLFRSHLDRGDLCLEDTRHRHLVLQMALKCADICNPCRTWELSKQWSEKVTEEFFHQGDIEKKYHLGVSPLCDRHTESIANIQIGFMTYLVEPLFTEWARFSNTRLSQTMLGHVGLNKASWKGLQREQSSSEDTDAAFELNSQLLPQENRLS

SMILES: COc1cc(COC(=O)c2ccc(-c3ccc(C)cc3[N+](=O)[O-])o2)cc(OC)c1OC
inhibition [1]: 28.8%

SMILES: CC1CCCCC1NC(=O)C(c1ccccc1Cl)N(CCc1ccccc1Cl)C(=O)CCl (stereo not drawn)
IC50 [2]: 0.88 µM

SMILES: COc1cc(CNC(=O)c2ccc(-c3ccc(C)cc3[N+](=O)[O-])o2)cc(OC)c1OC
inhibition [1]: 70.5% | Ki [3]: 7.22 µM | IC50 [4]: 3.2 µM | Activity [5]: Non-toxic | Activity [6]: Non-toxic | Activity (Microglia): Active | Activity (Astrocyte): Active | inhibition [7]: 49.6% | IC50 [8]: 3.9 µM | Ratio IC50 (Homo sapiens [9]): 0.82

SMILES: COc1cc(COC(=O)c2ccc(C)o2)cc(OC)c1OC
inhibition [1]: -9.9%

SMILES: CCOc1cc(COC(=O)c2ccc(-c3ccc(Cl)cc3Cl)o2)cc(OCC)c1OCC
inhibition [1]: 31.1%

SMILES: COc1cc(C(=O)OCc2ccc(-c3ccc(Cl)cc3Cl)o2)cc(OC)c1OC
inhibition [1]: 24.4%

SMILES: COc1cc(C(=O)OCc2ccc(-c3ccc([N+](=O)[O-])cc3)o2)cc(OC)c1OC
inhibition [1]: 49.5% | IC50 [4]: 33.4 µM

SMILES: COc1cc(COC(=O)c2ccc(-c3ccc(Cl)cc3[N+](=O)[O-])o2)cc(OC)c1OC
inhibition [1]: 49.1% | IC50 [4]: 7.31 µM | Activity [5]: Non-toxic | Activity [6]: Non-toxic | Activity (Microglia): Active | Activity (Astrocyte): Active | inhibition [7]: 11%

SMILES: CCOc1cc(COC(=O)c2ccc(-c3ccc(C)cc3)o2)cc(OCC)c1OCC
inhibition [1]: 28%

Second part, led by results:

inhibition [1]: 34.6%
SMILES: COc1cc(COC(=O)c2ccc(-c3ccccc3Cl)o2)cc(OC)c1OC

inhibition [1]: 23.5%
SMILES: COc1cc(CNC(=O)c2ccc(-c3cccc(C(F)(F)F)c3)o2)cc(OC)c1OC

inhibition [1]: 14%
SMILES: COc1cc(COC(=O)c2ccc(-c3cccc(C(F)(F)F)c3)o2)cc(OC)c1OC

inhibition [1]: 54.9% | IC50 [4]: 2.63 µM | inhibition [7]: 74.9% | IC50 [8]: 1.8 µM | Ratio IC50 (Homo sapiens [9]): 1.44
SMILES: COc1cc(COC(=O)c2ccc(-c3ccccc3C(F)(F)F)o2)cc(OC)c1OC
Activity [5]: Non-toxic | Activity [6]: Non-toxic | Activity (Microglia): Active | Activity (Astrocyte): Active

inhibition [1]: 38.3%
SMILES: COc1cc(COC(=O)c2ccc(-c3ccc(Cl)cc3Cl)o2)cc(OC)c1OC

inhibition [1]: 14%
SMILES: COc1ccc(-c2ccc(C(=O)OCc3cc(OC)c(OC)c(OC)c3)o2)cc1

inhibition [1]: 57.9% | Ki [3]: 5.91 µM | IC50 [4]: 5.17 µM | inhibition [7]: 46.1% | IC50 [8]: 54.6 µM | Ratio IC50 (Homo sapiens [9]): 0.09 | Ratio IC50 (Homo sapiens [10]): 10 | inhibition [11]: 23.2% | IC50 [12]: 12.4 µM | IC50 [13]: 66.3 µM | inhibition [14]: Active | Papp at 2.5 h [15]: 8.1 ×10⁻⁶ cm/s
SMILES: COc1cc(COC(=O)c2ccc(-c3ccccc3)o2)cc(OC)c1OC
Activity [5]: Non-toxic | Activity [6]: Non-toxic | Activity (Microglia): Active | Activity (Astrocyte): Active | Activity (Mus musculus [16]): Active | Activity (Mus musculus [17]): inactive | Activity (Mus musculus [18]): Toxic
